Molecular target: T1, Metabotropic glutamate receptor 4 (Rattus norvegicus, UniProt P31423)
Assay: Displacement of [3H]L-AP4 from rat recombinant mGluR4 expressed in BHK cells by SPA assay
Type: cell-based
Procedure, shortened: (§1)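 Scintillation proximity binding assay on membranes of BHK cells expressing rmGluR4 or rmGluR8. Radioligand was [3H]-L-AP4 for rmGluR4 and [3H]-LY341495 for rmGluR8. Values are means ± SEM of at least three independent experiments performed in triplicate.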

Row | SMILES | Ki
1 | NC(C(=O)O)[C@@H]1[C@H](c2ccccc2)[C@H]1P(=O)(O)O (some centres not stated) | > 1000 µM
2 | NC(C(=O)O)[C@@H]1[C@@H](c2ccccc2)[C@H]1P(=O)(O)O (some centres not stated) | > 1000 µM
3 | NC(C(=O)O)[C@H]1[C@H](c2ccccc2)[C@@H]1P(=O)(O)O (some centres not stated) | 24 µM
4 | NC(C(=O)O)[C@H]1[C@@H](c2ccccc2)[C@@H]1P(=O)(O)O (some centres not stated) | 630 µM
5 | NC(C(=O)O)[C@H]1C[C@@H]1P(=O)(O)O (some centres not stated) | 7.4 µM

Molecular target: Metabotropic glutamate receptor 8 (Rattus norvegicus, UniProt P70579)
Assay: Displacement of [3H]LY341495 from rat recombinant mGluR8 expressed in BHK cells by SPA assay
Type: cell-based
Procedure, shortened: as §1

Chain of Metabotropic glutamate receptor 8 (P70579 whole entry): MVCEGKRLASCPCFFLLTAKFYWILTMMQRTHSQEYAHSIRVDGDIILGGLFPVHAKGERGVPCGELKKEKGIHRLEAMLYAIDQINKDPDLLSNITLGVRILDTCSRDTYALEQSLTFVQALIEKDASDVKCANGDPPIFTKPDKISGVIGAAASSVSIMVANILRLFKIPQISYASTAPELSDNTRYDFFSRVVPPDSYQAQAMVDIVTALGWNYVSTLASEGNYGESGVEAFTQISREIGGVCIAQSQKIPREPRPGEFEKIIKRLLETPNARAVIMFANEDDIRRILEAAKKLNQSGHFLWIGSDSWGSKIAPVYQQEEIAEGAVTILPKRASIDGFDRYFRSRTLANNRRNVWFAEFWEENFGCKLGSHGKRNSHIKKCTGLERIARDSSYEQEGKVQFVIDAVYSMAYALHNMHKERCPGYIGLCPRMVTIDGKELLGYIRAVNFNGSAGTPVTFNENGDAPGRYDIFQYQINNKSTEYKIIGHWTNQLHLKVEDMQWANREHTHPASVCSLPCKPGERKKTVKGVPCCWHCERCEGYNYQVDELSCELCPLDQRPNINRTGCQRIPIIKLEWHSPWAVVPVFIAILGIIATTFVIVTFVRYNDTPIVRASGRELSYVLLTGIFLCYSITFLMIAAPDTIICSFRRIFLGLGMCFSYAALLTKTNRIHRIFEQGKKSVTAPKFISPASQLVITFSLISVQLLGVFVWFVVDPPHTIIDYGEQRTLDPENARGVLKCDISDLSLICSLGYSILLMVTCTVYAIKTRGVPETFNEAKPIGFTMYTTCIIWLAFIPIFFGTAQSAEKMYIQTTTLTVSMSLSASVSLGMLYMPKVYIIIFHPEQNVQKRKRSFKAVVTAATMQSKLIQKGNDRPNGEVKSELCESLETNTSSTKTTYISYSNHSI

Row | SMILES | Ki
6 | NC(C(=O)O)[C@H]1[C@H](c2ccccc2)[C@@H]1P(=O)(O)O (some centres not stated) | 130 µM
7 | NC(C(=O)O)[C@H]1[C@@H](c2ccccc2)[C@@H]1P(=O)(O)O (some centres not stated) | 190 µM
8 | NC(C(=O)O)[C@H]1C[C@@H]1P(=O)(O)O (some centres not stated) | 63 µM

Molecular target: Metabotropic glutamate receptor 1 (Rattus norvegicus, UniProt P23385)
Assay: Activity at rat recombinant mGluR1 expressed in CHO cells assessed as intracellular calcium concentration
Type: functional, cell-based

Chain of Metabotropic glutamate receptor 1 (P23385 whole entry): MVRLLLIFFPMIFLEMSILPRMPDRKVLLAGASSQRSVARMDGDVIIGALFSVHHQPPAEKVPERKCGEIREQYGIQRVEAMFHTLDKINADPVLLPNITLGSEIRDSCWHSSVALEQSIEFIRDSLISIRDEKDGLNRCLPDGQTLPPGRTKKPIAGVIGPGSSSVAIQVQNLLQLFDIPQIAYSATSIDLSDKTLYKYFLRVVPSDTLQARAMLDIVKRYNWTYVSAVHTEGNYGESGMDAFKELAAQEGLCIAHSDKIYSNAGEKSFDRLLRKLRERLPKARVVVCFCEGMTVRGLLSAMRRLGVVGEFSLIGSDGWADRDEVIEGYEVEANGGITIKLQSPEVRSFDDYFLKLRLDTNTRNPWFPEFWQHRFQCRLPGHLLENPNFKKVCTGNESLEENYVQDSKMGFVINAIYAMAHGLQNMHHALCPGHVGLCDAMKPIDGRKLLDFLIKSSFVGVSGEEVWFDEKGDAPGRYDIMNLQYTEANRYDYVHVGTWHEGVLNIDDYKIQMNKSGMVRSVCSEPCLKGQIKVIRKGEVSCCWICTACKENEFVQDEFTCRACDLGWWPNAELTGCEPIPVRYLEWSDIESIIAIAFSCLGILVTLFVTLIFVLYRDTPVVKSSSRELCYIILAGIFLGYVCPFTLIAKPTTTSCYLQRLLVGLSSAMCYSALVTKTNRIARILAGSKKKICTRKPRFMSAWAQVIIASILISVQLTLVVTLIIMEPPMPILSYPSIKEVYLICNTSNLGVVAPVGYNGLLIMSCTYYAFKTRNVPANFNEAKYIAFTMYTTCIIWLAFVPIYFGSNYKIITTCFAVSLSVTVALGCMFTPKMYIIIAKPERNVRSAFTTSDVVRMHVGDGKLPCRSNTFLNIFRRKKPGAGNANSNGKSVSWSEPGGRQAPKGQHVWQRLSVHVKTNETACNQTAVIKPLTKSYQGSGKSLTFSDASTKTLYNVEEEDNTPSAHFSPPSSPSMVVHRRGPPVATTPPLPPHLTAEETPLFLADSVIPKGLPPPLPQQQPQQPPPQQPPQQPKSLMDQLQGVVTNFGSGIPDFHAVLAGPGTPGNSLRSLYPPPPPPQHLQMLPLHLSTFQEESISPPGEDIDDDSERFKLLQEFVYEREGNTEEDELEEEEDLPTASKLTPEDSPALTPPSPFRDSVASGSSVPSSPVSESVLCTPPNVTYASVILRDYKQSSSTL

Row | SMILES | EC50
9 | NC(C(=O)O)[C@@H]1[C@H](c2ccccc2)[C@H]1P(=O)(O)O (some centres not stated) | > 1000 µM
10 | NC(C(=O)O)[C@@H]1[C@@H](c2ccccc2)[C@H]1P(=O)(O)O (some centres not stated) | > 1000 µM
11 | NC(C(=O)O)[C@H]1[C@H](c2ccccc2)[C@@H]1P(=O)(O)O (some centres not stated) | > 1000 µM
12 | NC(C(=O)O)[C@H]1[C@@H](c2ccccc2)[C@@H]1P(=O)(O)O (some centres not stated) | > 1000 µM
13 | NC(C(=O)O)[C@H]1C[C@@H]1P(=O)(O)O (some centres not stated) | > 1000 µM

Molecular target: T1, Metabotropic glutamate receptor 4
Assay: Agonist activity at rat recombinant mGluR4 expressed in BHK cells
Type: functional, cell-based
Procedure, shortened: (§2)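 Group III functional read-out: cAMP formation measured in BHK cells expressing hmGluR7 or rmGluR4. EC50 reported in µM as means ± SEM of at least three independent experiments, each performed in triplicate.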

Row | SMILES | EC50
14 | NC(C(=O)O)[C@@H]1[C@H](c2ccccc2)[C@H]1P(=O)(O)O (some centres not stated) | > 1000 µM
15 | NC(C(=O)O)[C@H]1[C@H](c2ccccc2)[C@@H]1P(=O)(O)O (some centres not stated) | 59 µM
16 | NC(C(=O)O)[C@H]1C[C@@H]1P(=O)(O)O (some centres not stated) | 9.4 µM

Molecular target: Metabotropic glutamate receptor 7 (Homo sapiens, UniProt Q14831)
Assay: Activity at human recombinant mGluR7 expressed in BHK cells assessed as cAMP production
Type: functional, cell-based
Procedure, shortened: as §2

Chain of Metabotropic glutamate receptor 7 (Q14831 whole entry): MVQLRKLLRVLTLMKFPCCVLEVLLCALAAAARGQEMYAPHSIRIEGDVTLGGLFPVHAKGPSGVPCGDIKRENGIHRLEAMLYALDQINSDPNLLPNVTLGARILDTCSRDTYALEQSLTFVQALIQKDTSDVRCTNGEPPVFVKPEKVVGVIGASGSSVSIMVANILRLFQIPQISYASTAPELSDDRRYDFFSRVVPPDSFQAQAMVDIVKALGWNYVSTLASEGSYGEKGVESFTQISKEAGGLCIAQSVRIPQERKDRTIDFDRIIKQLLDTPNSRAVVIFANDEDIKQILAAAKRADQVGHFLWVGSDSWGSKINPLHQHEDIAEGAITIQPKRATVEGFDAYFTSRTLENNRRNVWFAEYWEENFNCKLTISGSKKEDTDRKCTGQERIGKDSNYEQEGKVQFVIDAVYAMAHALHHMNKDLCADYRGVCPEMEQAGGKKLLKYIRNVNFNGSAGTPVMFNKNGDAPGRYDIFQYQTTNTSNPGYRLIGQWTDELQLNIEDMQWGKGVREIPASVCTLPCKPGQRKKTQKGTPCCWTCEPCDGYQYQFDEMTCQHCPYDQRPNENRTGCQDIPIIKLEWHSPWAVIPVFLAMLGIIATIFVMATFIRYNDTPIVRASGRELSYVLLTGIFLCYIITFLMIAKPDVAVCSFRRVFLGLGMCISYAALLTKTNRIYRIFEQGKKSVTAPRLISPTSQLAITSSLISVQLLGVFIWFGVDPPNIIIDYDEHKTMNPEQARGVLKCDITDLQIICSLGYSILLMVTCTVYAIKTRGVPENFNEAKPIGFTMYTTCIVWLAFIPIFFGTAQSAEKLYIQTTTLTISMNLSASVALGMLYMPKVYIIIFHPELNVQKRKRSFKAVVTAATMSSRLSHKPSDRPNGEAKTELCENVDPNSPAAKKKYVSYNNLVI

Row | SMILES | EC50
17 | NC(C(=O)O)[C@@H]1[C@@H](c2ccccc2)[C@H]1P(=O)(O)O (some centres not stated) | > 1000 µM
18 | NC(C(=O)O)[C@H]1[C@H](c2ccccc2)[C@@H]1P(=O)(O)O (some centres not stated) | > 1000 µM
19 | NC(C(=O)O)[C@H]1C[C@@H]1P(=O)(O)O (some centres not stated) | 700 µM

Molecular target: Metabotropic glutamate receptor 2 (Homo sapiens, UniProt Q14416)
Assay: Activity at human recombinant mGluR2 expressed in BHK cells assessed as stimulation of [35S]GTP-gamma-S binding
Type: functional, cell-based

Chain of Metabotropic glutamate receptor 2 (Q14416 whole entry): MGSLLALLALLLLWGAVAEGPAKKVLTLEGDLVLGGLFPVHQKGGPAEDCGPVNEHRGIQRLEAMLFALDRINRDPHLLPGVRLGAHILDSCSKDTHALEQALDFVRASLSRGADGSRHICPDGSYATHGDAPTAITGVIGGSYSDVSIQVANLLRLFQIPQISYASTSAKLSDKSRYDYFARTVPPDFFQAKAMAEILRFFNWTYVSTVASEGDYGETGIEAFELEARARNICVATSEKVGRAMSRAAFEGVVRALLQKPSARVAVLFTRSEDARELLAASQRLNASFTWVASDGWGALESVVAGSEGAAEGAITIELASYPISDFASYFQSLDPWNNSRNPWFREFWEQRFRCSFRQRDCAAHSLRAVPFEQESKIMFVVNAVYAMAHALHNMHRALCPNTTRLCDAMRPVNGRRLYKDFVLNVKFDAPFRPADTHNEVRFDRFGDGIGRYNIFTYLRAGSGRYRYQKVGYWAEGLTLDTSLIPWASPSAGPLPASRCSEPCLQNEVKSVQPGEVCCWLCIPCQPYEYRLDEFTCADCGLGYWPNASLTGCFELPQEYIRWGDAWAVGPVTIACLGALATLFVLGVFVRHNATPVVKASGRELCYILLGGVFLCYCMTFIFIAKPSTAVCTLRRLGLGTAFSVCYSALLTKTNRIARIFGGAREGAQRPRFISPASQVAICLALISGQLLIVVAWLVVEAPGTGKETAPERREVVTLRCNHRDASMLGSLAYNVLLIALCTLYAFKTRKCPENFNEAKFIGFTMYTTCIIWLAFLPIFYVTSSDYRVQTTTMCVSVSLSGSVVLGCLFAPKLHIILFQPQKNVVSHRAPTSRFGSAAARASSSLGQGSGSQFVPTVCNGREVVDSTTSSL

Row | SMILES | EC50
20 | NC(C(=O)O)[C@@H]1[C@H](c2ccccc2)[C@H]1P(=O)(O)O (some centres not stated) | > 1000 µM
21 | NC(C(=O)O)[C@@H]1[C@@H](c2ccccc2)[C@H]1P(=O)(O)O (some centres not stated) | > 1000 µM
22 | NC(C(=O)O)[C@H]1[C@H](c2ccccc2)[C@@H]1P(=O)(O)O (some centres not stated) | > 1000 µM
23 | NC(C(=O)O)[C@H]1[C@@H](c2ccccc2)[C@@H]1P(=O)(O)O (some centres not stated) | 320 µM
24 | NC(C(=O)O)[C@H]1C[C@@H]1P(=O)(O)O (some centres not stated) | > 1000 µM

Molecular target: Metabotropic glutamate receptor 6 (Rattus norvegicus, UniProt P35349)
Assay: Activity at rat recombinant mGluR6 expressed in CHO cells assessed as cAMP production
Type: functional, cell-based
Procedure, shortened: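 rmGluR6 expressed in CHO cells. Potency was measured from cAMP formation, reported as EC50. Means ± SEM of at least three independent experiments, each in triplicate.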

Row | SMILES | EC50
25 | NC(C(=O)O)[C@@H]1[C@@H](c2ccccc2)[C@H]1P(=O)(O)O (some centres not stated) | > 1000 µM
26 | NC(C(=O)O)[C@H]1[C@H](c2ccccc2)[C@@H]1P(=O)(O)O (some centres not stated) | 51 µM
27 | NC(C(=O)O)[C@H]1C[C@@H]1P(=O)(O)O (some centres not stated) | 13 µM

Molecular target: Metabotropic glutamate receptor 5 (Rattus norvegicus, UniProt P31424)
Assay: Activity at rat recombinant mGluR5 expressed in CHO cells assessed as intracellular calcium concentration
Type: functional, cell-based

Chain of Metabotropic glutamate receptor 5 (P31424 whole entry): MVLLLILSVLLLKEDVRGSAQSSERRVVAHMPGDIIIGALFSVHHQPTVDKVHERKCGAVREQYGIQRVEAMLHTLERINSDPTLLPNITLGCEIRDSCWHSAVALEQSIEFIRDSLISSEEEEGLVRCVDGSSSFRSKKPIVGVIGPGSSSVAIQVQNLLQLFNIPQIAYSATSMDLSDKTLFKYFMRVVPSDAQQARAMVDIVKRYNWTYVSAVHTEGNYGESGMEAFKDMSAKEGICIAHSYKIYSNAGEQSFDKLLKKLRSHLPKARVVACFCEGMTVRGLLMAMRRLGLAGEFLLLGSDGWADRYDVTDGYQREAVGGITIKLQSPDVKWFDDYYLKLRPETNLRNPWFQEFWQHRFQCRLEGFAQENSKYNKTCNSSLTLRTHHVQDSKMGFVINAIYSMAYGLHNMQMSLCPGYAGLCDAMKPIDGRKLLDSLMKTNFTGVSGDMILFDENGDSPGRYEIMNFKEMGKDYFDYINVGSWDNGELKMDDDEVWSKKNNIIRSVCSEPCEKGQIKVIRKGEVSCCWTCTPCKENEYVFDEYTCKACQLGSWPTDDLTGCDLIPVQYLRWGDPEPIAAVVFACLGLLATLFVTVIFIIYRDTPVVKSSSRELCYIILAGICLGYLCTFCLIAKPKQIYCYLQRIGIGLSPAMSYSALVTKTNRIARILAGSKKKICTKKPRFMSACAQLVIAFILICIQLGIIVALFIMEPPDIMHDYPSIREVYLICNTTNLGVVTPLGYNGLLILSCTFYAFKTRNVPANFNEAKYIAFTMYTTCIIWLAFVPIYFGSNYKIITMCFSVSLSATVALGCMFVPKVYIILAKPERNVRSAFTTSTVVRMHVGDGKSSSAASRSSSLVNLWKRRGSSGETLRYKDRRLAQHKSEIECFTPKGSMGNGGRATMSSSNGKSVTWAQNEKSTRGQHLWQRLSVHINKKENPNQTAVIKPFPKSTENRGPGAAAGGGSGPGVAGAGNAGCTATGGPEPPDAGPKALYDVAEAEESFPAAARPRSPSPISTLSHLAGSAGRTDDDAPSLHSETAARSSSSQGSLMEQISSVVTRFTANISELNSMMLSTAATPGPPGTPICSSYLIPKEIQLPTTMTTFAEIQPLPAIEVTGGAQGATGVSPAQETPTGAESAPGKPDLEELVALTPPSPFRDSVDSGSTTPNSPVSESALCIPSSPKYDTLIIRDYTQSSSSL

Row | SMILES | EC50
28 | NC(C(=O)O)[C@@H]1[C@H](c2ccccc2)[C@H]1P(=O)(O)O (some centres not stated) | > 1000 µM
29 | NC(C(=O)O)[C@@H]1[C@@H](c2ccccc2)[C@H]1P(=O)(O)O (some centres not stated) | > 1000 µM
30 | NC(C(=O)O)[C@H]1[C@H](c2ccccc2)[C@@H]1P(=O)(O)O (some centres not stated) | > 1000 µM
31 | NC(C(=O)O)[C@H]1[C@@H](c2ccccc2)[C@@H]1P(=O)(O)O (some centres not stated) | > 1000 µM
32 | NC(C(=O)O)[C@H]1C[C@@H]1P(=O)(O)O (some centres not stated) | > 1000 µM
